Assay results from ChEMBL document CHEMBL1131436, “Repaglinide and related hypoglycemic benzoic acid derivatives” (1998).
Several values for one entry are separate records, joined by “and”; a condition that tells them apart may be missing. Identical values can stand only once. Activity calls are given as the source filed them. The rule behind the calls is not given here.

Columns and labels:
Rattus norvegicus [1] = experiment: Maximum % decrease of blood glucose (deltaBG) was observed within 4 hour after administration orally at 0.1 mg/kg dose to fasted adult female rats versus a control group; type: functional; conditions: route oral
Summary of the method: (§1)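 Female Wistar rats (Chbb THOM, SPF, 200-220 g), fasted 24 h, dosed orally by gavage as suspension in 1.5% Tylose methylcellulose (10 mL/kg). Whole blood from retrobulbar plexus under light halothane, deproteinized with 0.33 M HClO4; glucose by hexokinase/G6PDH, hourly up to 4 h. % decrease vs control group (N = 7), Student's t-test, P ≤ 0.05.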

Rattus norvegicus [2] = experiment: Maximum % decrease of blood glucose (deltaBG) was observed within 4 hour after administration orally at 0.01 mg/kg dose to fasted adult female rats versus a control group; NS =' not significant'; type: functional, organism-based; design: dose 0.01 mg/kg; summary of the method: as §1
Rattus norvegicus [3] = experiment: Maximum % decrease of blood glucose (deltaBG) was observed within 4 hour after administration orally at 1 mg/kg dose to fasted adult female rats versus a control group; NS =' not significant'; type: functional, organism-based; design: dose 1 mg/kg; summary of the method: as §1
Rattus norvegicus [4] = experiment: Maximum % decrease of blood glucose (deltaBG) was observed within 4 hour after administration orally at 5 mg/kg dose to fasted adult female rats versus a control group; type: functional; conditions: route oral; summary of the method: as §1
Rattus norvegicus [5] = experiment: Half-maximal effective dose was measured on rat blood glucose after administrating at 4 hr; type: functional
Summary of the method: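 Adult fasted female Wistar rats (Chbb THOM, SPF, 200-220 g), food withdrawn 24 h; oral gavage of suspension in 1.5% Tylose (methylcellulose), 10 mL/kg. Retrobulbar blood under light halothane; glucose by hexokinase/G6PDH after HClO4 deproteinization, hourly to 4 h. ED50 from fit of glucose vs dose, y = b + [a × k/(k + x^nH)], Hill coefficient nH.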

Rattus norvegicus [6] = experiment: Maximum % decrease of blood glucose (deltaBG) was observed within 3 hour after administration orally at 0.1 mg/kg dose to fasted adult female rats versus a control group; type: functional; conditions: route oral; summary of the method: as §1
Rattus norvegicus [7] = experiment: Maximum % decrease of blood glucose (deltaBG) was observed within 4 hour after administration orally at 0.01 mg/kg dose to fasted adult female rats versus a control group; type: functional; conditions: route oral; summary of the method: as §1
Rattus norvegicus [8] = experiment: Maximum % decrease of blood glucose (deltaBG) was observed within 1 hour after administration orally at 0.1 mg/kg dose to fasted adult female rats versus a control group; type: functional; conditions: route oral; summary of the method: as §1
Rattus norvegicus [9] = experiment: Maximum % decrease of blood glucose (deltaBG) was observed within 2 hour after administration orally at 0.1 mg/kg dose to fasted adult female rats versus a control group; type: functional; conditions: route oral; summary of the method: as §1
Rattus norvegicus [10] = experiment: Maximum % decrease of blood glucose (deltaBG) was observed within 0.5 hour after administration orally at 0.1 mg/kg dose to fasted adult female rats versus a control group; type: functional; conditions: route oral
Rattus norvegicus [11] = experiment: Maximum % decrease of blood glucose (deltaBG) was observed within 4 hour after administration orally at 25 mg/kg dose to fasted adult female rats versus a control group; NS =' not significant'; type: functional, organism-based; design: dose 25 mg/kg; summary of the method: as §1
Rattus norvegicus [12] = experiment: Maximum % decrease of blood glucose (deltaBG) was observed within 4 hour after administration orally at 100 mg/kg dose to fasted adult female rats versus a control group; type: functional; conditions: route oral; summary of the method: as §1
Rattus norvegicus [13] = experiment: Maximum % decrease of blood glucose (deltaBG) was observed within 4 hour after administration orally at 1 mg/kg dose to fasted adult female rats versus a control group; type: functional; conditions: route oral; summary of the method: as §1
Rattus norvegicus [14] = experiment: Maximum % decrease of blood glucose (deltaBG) was observed within 4 hour after administration orally at 0.5 mg/kg dose to fasted adult female rats versus a control group; type: functional; conditions: route oral; summary of the method: as §1
Rattus norvegicus [15] = organism: Rattus norvegicus; conditions: Blood, 0.1 mg/kg
Rattus norvegicus [16] = experiment: Maximum % decrease of blood glucose (deltaBG) was observed within 4 hour after administration orally at 0.3 mg/kg dose to fasted adult female rats versus a control group; type: functional; conditions: route oral; summary of the method: as §1
Rattus norvegicus [17] = organism: Rattus norvegicus; conditions: Blood, 0.1 mg/kg; remark: listed apart in the source
Rattus norvegicus [18] = experiment: Maximum % decrease of blood glucose (deltaBG) was observed within 3 hour after administration orally at 0.1 mg/kg dose to fasted adult female rats versus a control group; NS =' not significant'; type: functional, organism-based; design: dose 0.1 mg/kg; summary of the method: as §1
Rattus norvegicus [19] = organism: Rattus norvegicus; conditions: Blood, 0.1 mg/kg; remark: listed apart in the source
Rattus norvegicus [20] = experiment: Maximum % decrease of blood glucose (deltaBG) was observed within 4 hour after administration orally at 0.1 mg/kg dose to fasted adult female rats versus a control group; NS =' not significant'; type: functional, organism-based; design: dose 0.1 mg/kg; summary of the method: as §1
Rattus norvegicus [21] = experiment: Maximum % decrease of blood glucose (deltaBG) was observed within 4 hour after administration orally at 10 mg/kg dose to fasted adult female rats versus a control group; NS =' not significant'; type: functional, organism-based; design: dose 10 mg/kg; summary of the method: as §1
Rattus norvegicus [22] = experiment: Maximum % decrease of blood glucose (deltaBG) was observed within 4 hour after administration orally at 50 mg/kg dose to fasted adult female rats versus a control group; NS =' not significant'; type: functional, organism-based; design: dose 50 mg/kg; summary of the method: as §1
Rattus norvegicus [23] = experiment: Maximum % decrease of blood glucose (deltaBG) was observed within 1 hour after administration orally at 0.5 mg/kg dose to fasted adult female rats versus a control group; type: functional; conditions: route oral; summary of the method: as §1
Rattus norvegicus [24] = experiment: Maximum % decrease of blood glucose (deltaBG) was observed within 2 hour after administration orally at 0.5 mg/kg dose to fasted adult female rats versus a control group; type: functional; conditions: route oral; summary of the method: as §1
Rattus norvegicus [25] = experiment: Maximum % decrease of blood glucose (deltaBG) was observed within 3 hour after administration orally at 0.5 mg/kg dose to fasted adult female rats versus a control group; type: functional; conditions: route oral; summary of the method: as §1
Rattus norvegicus [26] = experiment: Maximum % decrease of blood glucose (deltaBG) was observed within 4 hour after administration orally at 5 mg/kg dose to fasted adult female rats versus a control group; NS =' not significant'; type: functional, organism-based; design: dose 5 mg/kg; summary of the method: as §1
Rattus norvegicus [27] = experiment: Maximum % decrease of blood glucose (deltaBG) was observed within 4 hour after administration orally at 25 mg/kg dose to fasted adult female rats versus a control group; type: functional; conditions: route oral; summary of the method: as §1
Rattus norvegicus [28] = experiment: Maximum % decrease of blood glucose (deltaBG) was observed within 1 hr after administration orally at 0.5 mg/kg dose to fasted adult female rats versus a control group; type: functional; conditions: route oral; summary of the method: as §1
[29] = Rattus norvegicus, Blood, 4 h, read-out: ED50

Compound: CCOc1cc(CC(=O)NC(CC)c2ccccc2N2CCCCC2)ccc1C(=O)O (stereo not given)
- Delta BG (Rattus norvegicus [1]): -42%
- Delta BG (Rattus norvegicus [2]): Not significant

Compound: O=C(O)c1ccc(CCNC(=O)c2cc(Cl)ccc2N2CCCCC2)cc1
- Delta BG (Rattus norvegicus [3]): Not significant
- Delta BG (Rattus norvegicus [4]): -37%

Compound: CCOc1cc(CC(=O)N[C@@H](CC(C)C)c2ccccc2N2CCCCC2)ccc1C(=O)O (stereo in doubt; (S)-6al) [REPAGLINIDE]
- ED50 (Rattus norvegicus [5]): 0.01 mg/kg
- Delta BG (Rattus norvegicus [1]; 0.1 mg/kg): -47%
- Delta BG (Rattus norvegicus [6]): -34%
- Delta BG (Rattus norvegicus [7]): -21%
- Delta BG (Rattus norvegicus [8]): -47%
- Delta BG (Rattus norvegicus [9]): -40%
- Delta BG (Rattus norvegicus [10]): -42%

Compound: CC(NC(=O)Cc1ccc(C(=O)O)cc1)c1cc(Cl)ccc1N1CCCCCCCC1 (stereo not given)
- Delta BG (Rattus norvegicus [11]): Not significant

Compound: CCOc1cc(CC(=O)N[C@@H](CC(C)C)c2ccccc2N2CCCCC2)ccc1C(=O)O (stereo in doubt; 6al) [REPAGLINIDE]
- ED50 (Rattus norvegicus [5]): 0.022 mg/kg
- Delta BG (Rattus norvegicus [1]; 0.1 mg/kg): -44%
- Delta BG (Rattus norvegicus [7]): -19%

Compound: O=C(O)c1ccc(CCNC(=O)c2cccc(Cl)c2)cc1
- Delta BG (Rattus norvegicus [12]): -23%

Compound: CC(NC(=O)Cc1ccc(C(=O)O)cc1)c1ccccc1N1CCCCC1 (stereo not given)
- ED50 (Rattus norvegicus [5]): 0.3 mg/kg
- ED50 (Rattus norvegicus [5]; [29]): 0.3 mg/kg
- Delta BG (Rattus norvegicus [1]): -13%
- Delta BG (Rattus norvegicus [13]): -41%
- Delta BG (Rattus norvegicus [14]): -31%
- Delta BG (Rattus norvegicus [4]): -49%

Compound: COc1ccc(Cl)cc1C(=O)NCCc1ccc(S(=O)(=O)NC(=O)NC2CCCCC2)cc1 [GLYBURIDE]
- Delta BG (Rattus norvegicus [15]): inactive
- ED50 (Rattus norvegicus [5]; [29]): 0.255 mg/kg
- Delta BG (Rattus norvegicus [16]): -25%
- Delta BG (Rattus norvegicus [17]): inactive
- Delta BG (Rattus norvegicus [18]): inactive
- Delta BG (Rattus norvegicus [19]): inactive
- Delta BG (Rattus norvegicus [20]): inactive

Compound: CCCC(NCCc1ccc(C(=O)O)cc1)c1ccccc1N1CCCCC1 (stereo not given)
- Delta BG (Rattus norvegicus [21]): Not significant

Compound: CC(NC(=O)Cc1ccc(-c2nn[nH]n2)cc1)c1ccccc1N1CCCCC1 (stereo not given)
- Delta BG (Rattus norvegicus [22]): Not significant

Compound: CCCC(NC(=O)Cc1ccc(C(=O)O)c(OC)c1)c1ccccc1N1CCCCC1 (stereo not given)
- Delta BG (Rattus norvegicus [1]): -43%
- Delta BG (Rattus norvegicus [14]): -31%
- Delta BG (Rattus norvegicus [23]): -42%
- Delta BG (Rattus norvegicus [18]): Not significant
- Delta BG (Rattus norvegicus [8]): -43%
- Delta BG (Rattus norvegicus [20]): Not significant
- Delta BG (Rattus norvegicus [9]): -27%
- Delta BG (Rattus norvegicus [24]): -39%
- Delta BG (Rattus norvegicus [10]): -38%
- Delta BG (Rattus norvegicus [25]): -37%

Compound: CC(NC(=O)Cc1ccccc1C(=O)O)c1ccccc1N1CCCCC1 (stereo not given)
- Delta BG (Rattus norvegicus [11]): Not significant

Compound: CC(NC(=O)Cc1ccc(C(=O)O)cc1)c1ccccc1N1CCCCCC1 (stereo not given)
- Delta BG (Rattus norvegicus [4]): -29%

Compound: CC(NC(=O)Cc1ccc(C(=O)O)cc1)c1cc(Cl)ccc1N1CCCCCC1 (stereo not given)
- Delta BG (Rattus norvegicus [26]): Not significant

Compound: O=C(O)c1ccc(CCNC(=O)c2cc(Cl)ccc2N2CCCC2)cc1
- Delta BG (Rattus norvegicus [27]): -18%

Compound: CCCC(CCCc1ccc(C(=O)O)cc1)c1ccccc1N1CCCCC1 (stereo not given)
- Delta BG (Rattus norvegicus [11]): Not significant

Compound: CCCC(NC(=O)Cc1ccc(C(=O)O)cc1)c1ccccc1N1CCCCC1 (stereo not given)
- ED50 (Rattus norvegicus [5]; [29]): 0.07 mg/kg
- Delta BG (Rattus norvegicus [1]; 0.1 mg/kg): -27% and -9%
- Delta BG (Rattus norvegicus [14]): -18%
- Delta BG (Rattus norvegicus [28]): -42%
- Delta BG (Rattus norvegicus [6]): -16%
- Delta BG (Rattus norvegicus [8]): -27%
- Delta BG (Rattus norvegicus [9]): -17%
- Delta BG (Rattus norvegicus [24]): -34%
- Delta BG (Rattus norvegicus [25]): -23%
